Only some compounds are listed: those with a hit (about 3.7% of all), similar ones and a draw of the others.
KCNQ1 inh: inhibitors of human KCNQ1 channel, primary screen, cell-based, thallium flux, high-throughput; actives 1.3% (n = 310,000); AID 2642, 2010; B-score at 10 µM; CHO-K1 KCNQ1, FluxOR thallium flux fluorescence; stronger effect = higher value;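 active = compounds whose thallium flux B-score, printed positive for inhibition, exceeds three library SD while starting fluorescence stays within three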;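 also: channel opened by potassium depolarization with thallium stimulus after 20 min compound exposure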
KCNK3 block: human KCNK3 channel inhibitors, primary screen, CHO cells, FluxOR thallium flux, B-score; B-score at 10 µM; FluxOR fluorescence; stronger effect = lower value; actives 0.84% (n = 340,000); Potassium channel subfamily K member 3 (Homo sapiens), O14649; AID 602410, 2012;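 active = B-score under library mean minus 4 SD, starting fluorescence ratio at most library mean plus 5 SD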;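 also: more negative B-score means stronger inhibition of thallium flux through KCNK3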
Target sequence (O14649 whole entry, looked up): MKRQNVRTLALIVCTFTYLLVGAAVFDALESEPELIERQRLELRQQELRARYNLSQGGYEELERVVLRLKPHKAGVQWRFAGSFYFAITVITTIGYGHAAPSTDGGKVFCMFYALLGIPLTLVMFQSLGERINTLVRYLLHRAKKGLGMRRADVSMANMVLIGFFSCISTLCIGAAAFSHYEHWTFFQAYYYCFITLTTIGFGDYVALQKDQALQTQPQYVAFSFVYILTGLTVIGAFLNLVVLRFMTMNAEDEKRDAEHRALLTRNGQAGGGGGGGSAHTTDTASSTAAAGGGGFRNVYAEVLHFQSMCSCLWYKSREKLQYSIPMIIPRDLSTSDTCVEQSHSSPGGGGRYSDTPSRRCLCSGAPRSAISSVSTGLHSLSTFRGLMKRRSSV
KCNK9 inh: KCNK9 potassium channel inhibitors, primary screen, HEK293 cells, thallium flux. AID 488922, 2010. FluxOR thallium flux fluorescence; stronger effect = lower value. B-score at 10 µM. actives 1.2% (n = 310,000);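 active = ratio B-score over 3 SD below the library mean, with starting fluorescence within 5 SD of its mean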;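 also: negative B-score means less thallium flux so channel inhibition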
hERG protect: hERG rescue from dofetilide block, primary screen, cell-based, CHO-hERG, FluxOR thallium flux, dofetilide IC70 | Voltage-gated inwardly rectifying potassium channel KCNH2 (Homo sapiens), Q12809 | dofetilide IC70 present | activation (rescue from dofetilide block), less the hit threshold, % at 10 µM | actives 0.51% (n = 310,000);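 active = activation above the mean of controls blocked by dofetilide plus 5 SD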;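 also: thallium influx through hERG after potassium depolarization seen as dye fluorescence rise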
Kir21 inh: inhibitors of mouse Kir2.1 inward-rectifier potassium channel | HEK293-Kir2.1, FluxOR thallium flux fluorescence; stronger effect = lower value | AID 1672, 2009 | Inward rectifier potassium channel 2 (Mus musculus), P35561 | B-score at 10 µM | actives 0.85% (n = 310,000);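 active = fluorescence ratio B-score at or below minus 3 SD of library scores, with starting-brightness B-score within 2 SD, cut at about -4.2 in these data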;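 also: channel flux triggered by added potassium and thallium sulfate stimulus; B-score of peak minus minimum fluorescence over baseline after thallium stimulus; more negative B-score means stronger Kir2.1 block with less thallium influx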
KCNQ1 pot: potentiators or activators of KCNQ1 channel, primary screen, cell-based, thallium flux, high-throughput; CHO-K1 KCNQ1, thallium flux FluxOR fluorescence; stronger effect = higher value; B-score at 10 µM; actives 0.35% (n = 310,000); AID 2648, 2010;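 active = fluorescence ratio B-score, a plate-corrected score, at least three library SD, with initial intensity B-score within 5 SD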
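System: CHO-K1 cells stably expressing KCNQ1 / Medium: assay buffer for compound exposure, DMSO matched across wells / Reagent: thallium- and potassium-containing depolarizing buffer / Compound: one concentration, matched DMSO / Incubation: 20 min compound pretreatment at room temperature / Measured by: kinetic FluxOR fluorescence, 10 s baseline plus 110 s post-stimulus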
KCNK9 block conf: KCNK9 potassium channel inhibitors, confirmation, HEK293 cells, thallium flux, duplicate. shares compounds with KCNK9 inh. AID 492992, 2010. actives 43% (n = 4,900). FluxOR thallium flux fluorescence. inhibition, % at 10 µM;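 active = thallium signal inhibited by more than 5 SD of the compound-free buffer control wells, on both duplicate plates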;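 also: 0% = assay buffer control wells without compound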
Kir21 sel: mouse Kir2.1 channel inhibition, confirmation, selectivity assay for KCNK9 modulator project, cell-based, HEK293, thallium flux. Kir2.1 cells, FluxOR thallium flux fluorescence. AID 492993, 2010. shares compounds with KCNK9 inh. actives 4% (n = 4,900). inhibition, % at 10 µM;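 active = thallium signal drop more than 5 SD beyond the mean of the no-compound control wells, seen in both duplicate plates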;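 also: signal is fluorescence rise after thallium addition divided by baseline fluorescence; plate controls were assay buffer only for no effect and full block by chlorpromazine control for full effect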
HEK293 Tl ctr: thallium flux in non-induced HEK293 cells, confirmation, counter-screen for KCNK9 inhibitor project, cell-based, second counter screen, non-induced KCNK9-HEK293; AID 492997, 2010; shares compounds with KCNK9 inh; FluxOR thallium flux; inhibition, % at 10 µM; actives 40% (n = 4,900);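 active = thallium signal drop beyond 5 SD of the untreated control mean, on both duplicate plates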;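 also: plate controls were buffer only IC0 wells for no effect and SID17386958 at its maximal inhibitory level for full effect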
Starred values were filed as active, the others as inactive; i = inactive; / = not tested or not shown.

SMILES	KCNQ1 inh	KCNK3 block	KCNK9 inh	hERG protect	Kir21 inh	KCNQ1 pot	KCNK9 block conf	Kir21 sel	HEK293 Tl ctr
Cc1ccccc1NC(=O)c1sc2nc3c(c(-c4ccco4)c2c1N)CCC3	i	i	-8.1*	-12	-0.43	i	30%*	i	26%*
COc1ccc(CNC(=O)Cc2ccc(NC(=O)C3=C(C)OCCS3)cc2)cc1	i	i	i	-9	-0.03	i	/	/	/
COc1ccc(C(=O)N/N=C/c2sc(N3CCOCC3)nc2-c2ccccc2)cc1OC	i	i	i	-41	2.2	i	/	/	/
COc1cc(/C=C/C(=O)OCC(=O)N(C)CC(=O)Nc2ccc(F)cc2)ccc1OC(F)F	/	i	/	/	/	/	/	/	/
Cc1ccc(CSc2nc3ccccc3c(=O)[nH]2)cc1	i	i	-9*	-13	-1.9	i	i	i	29%*
COc1ccccc1Nc1cc(C(=O)NCc2cccnc2)c2ccccc2n1	i	i	i	-7	0.23	i	/	/	/
COc1ccc(F)cc1C(=O)C1CCCN(C(=O)c2cccc(N(C)C)c2)C1 (stereo unspecified)	i	i	i	-17	0.06	i	i	i	i
CC1=C(C(=O)OC(C)C)C(c2cccc(F)c2)N2C(=O)C(C)SC2=N1 (stereo unspecified)	i	i	-13*	-14	-0.61	i	56%*	i	54%*
CCCC(=O)Nc1nc2c(s1)COc1ccccc1-2	i	i	i	-6	1.8	i	/	/	/
Cc1cccc(C(=O)N2CCCC(N3CCN(c4ccccc4)CC3)C2)n1 (stereo unspecified)	i	i	i	-5	0.16	i	/	/	/
Cc1cc(C(=O)COC(=O)c2ccc3c(c2)OCO3)c(C)n1Cc1cccs1	i	i	i	-5	0.91	i	i	i	i
Cc1ccc(Cl)cc1Nc1nc(-c2sc(NC(=O)C(C)(C)C)nc2C)cs1	i	i	-13*	-14	-0.58	i	56%*	i	i
O=C(CCNS(=O)(=O)c1ccccc1F)NC1CCCCCC1	/	i	/	/	/	/	/	/	/
O=C(N1CCOCC1)N1c2ccccc2Sc2ccccc21	i	i	i	-1	-2.9	i	/	/	/
Brc1ccc(Cn2c(-c3ccc(Br)o3)nc3ccccc32)o1	i	i	-8.8*	-8	2.5	i	i	i	32%*
CCCC(C)C(=O)Nc1nc(C)c(-c2csc(Nc3cc(OC)ccc3OC)n2)s1 (stereo unspecified)	i	i	-18*	-22	-1.3	i	46%*	i	i
CSc1ccc(CN(C)C(=O)c2cccc(S(=O)(=O)N3CCN(Cc4ccccc4)CC3)c2)cc1	9*	i	i	-15	-1.6	i	i	i	i
c1ccc(C(c2nnnn2Cc2ccco2)N2CCN(c3nc4ccccc4s3)CC2)cc1 (stereo unspecified)	i	i	-8.2*	-11	0.58	i	42%*	i	28%*
O=c1c2ccccc2c(C=NC2CCN(Cc3ccccc3)CC2)c(O)n1Cc1ccc2c(c1)OCO2	i	/	i	-13	0.26	i	/	/	/
CC(C)CN1CCC(=O)N(CCOc2ccccc2)CC1	i	i	i	-5	-0.15	i	/	/	/
Cc1cccc(NC(=S)NC(C)(C)CC(C)(C)C)c1	i	i	i	-13	-3.4	i	/	/	/
Cc1ccc(CNC(=O)COc2ccc(C(=O)c3ccc(F)cc3)cc2)cc1	i	i	i	-9	1	i	/	/	/
CN(c1ccccc1)S(=O)(=O)c1cccc(NC(=O)CSc2ncc(C(F)(F)F)cc2Cl)c1	7*	i	-8.9*	-4	-0.35	i	42%*	i	30%*
NC(=O)c1ccc(Oc2ccc3c(c2)CCC3)c([N+](=O)[O-])c1	i	i	i	-10	0.91	i	i	i	i
CSc1ccccc1C(=O)N(CC1CCCO1)c1c(N)n(Cc2ccccc2)c(=O)[nH]c1=O (stereo unspecified)	i	i	i	-15	0.75	i	/	/	/
SMILES	KCNQ1 inh	KCNK3 block	KCNK9 inh	hERG protect	Kir21 inh	KCNQ1 pot	KCNK9 block conf	Kir21 sel	HEK293 Tl ctr
Cc1sc2ncnc(N3CCC(C(=O)NNC(=O)c4ccc(Cl)cc4)CC3)c2c1C	i	i	i	-15	1.1	i	/	/	/
COc1ccc(-c2cc(-c3nnc(COC(=O)C4CC4)o3)c3ccccc3n2)cc1OC	i	i	i	-9	0.88	i	/	/	/
CCCCN(CC(O)COc1cccc(C)c1)CC(O)COc1cccc(C)c1 (stereo unspecified)	i	i	i	-18	-3	i	i	i	42%*
CCCCCc1ccc(-c2ccc(/C=C/C(N)=O)cc2)nc1	i	i	i	-7	1.3	i	/	/	/
O=C(COC(=O)Cc1ccsc1)Nc1ccc(Cl)cn1	/	i	/	/	/	/	/	/	/
CCCCC(=O)NCCc1cc2c(OC)ccc(OC)c2[nH]c1=O	i	i	i	-10	-1.1	i	i	i	i
CCC(C)(C)N(C(=O)CCC(=O)Nc1cc(C)on1)C(C(=O)NC(C)(C)C)c1ccc(OC)cc1 (stereo unspecified)	i	i	i	-7	0.58	i	/	/	/
Nc1ccc2cc3[nH]c4cc(N)ccc4c3nc2c1	/	i	/	/	/	/	/	/	/
CNC(=O)Nc1cc(NC(=O)NC)cc(C(F)(F)F)c1	i	i	i	-7	-0.55	i	/	/	/
CC(C)(C)c1ccc(CN(Cc2ccco2)Cc2nnnn2C2CCCC2)cc1	6*	i	-14*	-24	-0.16	i	62%*	i	49%*
